System: not listed separately
Assay: Chemical stability of the compound in DMSO-d6 solution after 120 mins by LC/MS analysis
Type: physicochemical
Conditions: 2 h; call rule not given here

For `CCCCCCNC(=O)n1c(C)c(C)c(=O)[nH]c1=O`, the Stability was “Unstable”.
For `CCCCCCNC(=O)n1c(Cl)cc(=O)[nH]c1=O`, the Stability was “Unstable”.

System: not listed separately
Assay: Antiproliferative activity against human SW403 cells after 72 hrs by MTT assay
Type: functional, cell-based
Conditions: SW-403, 72 h
Method in brief: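 SW403 cells exposed to compounds for 72 h; viability read by MTT reduction, n=4 per drug concentration; EC50 derived from concentration–response.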

In order of falling EC50:
1. CCCCCCNC(=O)n1cc(-c2ccccc2)c(=O)[nH]c1=O  24 µM
2. CCCCCCNC(=O)n1cc(F)c(=O)n(C)c1=O  22 µM
3. CCCCCCCCNC(=O)n1ccc(=O)[nH]c1=O  20 µM

System: not listed separately
Assay: Chemical stability of the compound in buffer at pH 4.5 after 30 mins by LC/MS analysis
Type: physicochemical
Conditions: read-out: Stability

For `CCCCCCNC(=O)n1cc(C#N)c(=O)[nH]c1=O`, the remaining at 0.5 h was 22%.

Molecular target: T1, Acid ceramidase (Homo sapiens, UniProt Q13510)
T1 sequence (Q13510 whole entry): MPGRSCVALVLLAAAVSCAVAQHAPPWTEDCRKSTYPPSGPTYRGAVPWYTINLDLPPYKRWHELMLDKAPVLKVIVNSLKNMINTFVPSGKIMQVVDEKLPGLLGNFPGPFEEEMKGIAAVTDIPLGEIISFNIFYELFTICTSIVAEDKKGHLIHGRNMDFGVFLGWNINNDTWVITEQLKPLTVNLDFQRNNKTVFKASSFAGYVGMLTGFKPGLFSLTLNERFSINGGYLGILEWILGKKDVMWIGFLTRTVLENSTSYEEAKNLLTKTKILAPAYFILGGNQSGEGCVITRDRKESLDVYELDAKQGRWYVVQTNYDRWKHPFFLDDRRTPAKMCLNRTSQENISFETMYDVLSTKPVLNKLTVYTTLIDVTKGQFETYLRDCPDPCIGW
Assay: Inhibition of acid ceramidase (unknown origin)
Conditions: not given

Work on `CCCCCCCC/C=C\CCCCCCCC(=O)NCCO` [OLEOYLETHANOLAMIDE] yielded a Ki of 500 µM.

Molecular target: T2, Acid ceramidase (Rattus norvegicus, UniProt Q6P7S1)
T2 sequence (Q6P7S1 whole entry): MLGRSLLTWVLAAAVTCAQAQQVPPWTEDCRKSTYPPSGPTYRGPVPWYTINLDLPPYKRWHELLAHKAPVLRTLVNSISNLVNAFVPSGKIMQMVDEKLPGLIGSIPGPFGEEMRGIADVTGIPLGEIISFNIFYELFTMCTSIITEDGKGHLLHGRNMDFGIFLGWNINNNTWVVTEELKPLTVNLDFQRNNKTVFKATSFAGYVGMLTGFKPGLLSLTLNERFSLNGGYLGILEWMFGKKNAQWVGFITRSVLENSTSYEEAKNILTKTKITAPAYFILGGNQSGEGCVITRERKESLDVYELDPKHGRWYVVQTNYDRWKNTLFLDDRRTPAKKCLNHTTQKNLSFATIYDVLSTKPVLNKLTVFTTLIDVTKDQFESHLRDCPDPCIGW
Assay: Inhibition of rat recombinant acid ceramidase expressed in human HEK293 cells using N-lauroylceramide as substrate incubated for 30 mins prior to substrate addition measured after 30 mins by LC/MS analysis
Conditions: hek293
Method in brief: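 Rat AC from cell lysate: sucrose/Tris homogenate, 12000g pellet, freeze–thaw in PBS, 105000g supernatant. Enzyme (50 μg protein) preincubated 30 min, 37 °C, with inhibitor (final DMSO 1%) in pH 4.5 phosphate/citrate buffer with 0.1% NP-40, 150 mM NaCl, 3 mM DTT; 100 μM N-lauroylceramide, 30 min, 37 °C; lauric acid quantified by LC/MS against heptadecanoic acid standard.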

With `CCCCCCN(C)C(=O)n1ccc(=O)[nH]c1=O` the IC50 was “Not Active”.
For `CCCCCCNC(=O)n1cc(C#N)c(=O)[nH]c1=O`, the IC50 was “ND(Unstable)”.
For `CCCCCCNC(=O)N1CCC(=O)NC1=O`, the IC50 was “Not Active”.
With `CCCCCCNC(=O)n1c(C)c(C)c(=O)[nH]c1=O` the IC50 was “ND(Unstable)”.
With `CCCCCCNC(=O)n1c(Cl)cc(=O)[nH]c1=O` the IC50 was “ND(Unstable)”.

Same assay, conditions: hek293; read-out: IC50

In order of rising IC50:
1. CCCCCCNC(=O)n1cc(C(F)(F)F)c(=O)[nH]c1=O  0.012 µM
2. CCCCCCNC(=O)n1cc(F)c(=O)[nH]c1=O [CARMOFUR]  0.029 µM
3. CCCCCCNC(=O)n1ccc(=O)[nH]c1=O  0.426 µM

Same assay, conditions: read-out: IC50

In order of rising IC50:
1. CCCCCCCCNC(=O)n1cc(F)c(=O)n(C(=O)OC)c1=O  0.004 µM
2. CCCCCCNC(=O)n1cc(F)c(=O)n(C(=O)OC)c1=O  0.007 µM
3. CCCCCCNC(=O)n1cc(F)c(=O)n(C(=O)OCC)c1=O  0.012 µM
4. CCCCCCNC(=O)n1cc(F)c(=O)n(C)c1=O  0.013 µM
5. CCCCCCNC(=O)n1cc(F)c(=O)n(C(=O)OCC(C)C)c1=O  0.016 µM
6. CCCCCCNC(=O)n1cc(F)c(=O)n(CC)c1=O  0.018 µM
7. CCCCCCNC(=O)n1cc(F)c(=O)n(C(=O)c2ccccc2)c1=O  0.02 µM
8. CCCCCCNC(=O)n1cc(F)c(=O)n(C(=O)C(C)C)c1=O  0.021 µM
9. CCCCCCCCNC(=O)n1cc(F)c(=O)[nH]c1=O  0.046 µM
10. CCCCCCNC(=O)n1ccc(=O)n(C)c1=O  0.053 µM
11. CCCCCCNC(=O)n1cc(F)c(=O)n(CC2CC2)c1=O  0.061 µM
12. CCCCCCCCNC(=O)n1ccc(=O)[nH]c1=O  0.283 µM
13. CCCCCCCNC(=O)n1ccc(=O)[nH]c1=O  0.325 µM
14. CCCCCCCCCNC(=O)n1ccc(=O)[nH]c1=O  0.464 µM
15. CCCCCCNC(=O)n1cc(CC)c(=O)[nH]c1=O  0.733 µM
16. CCCCCCNC(=O)n1cc(C)c(=O)[nH]c1=O  1.46 µM
17. CCCCCNC(=O)n1ccc(=O)[nH]c1=O  2.1 µM
18. CCCCNC(=O)n1ccc(=O)[nH]c1=O  8.5 µM
